Laboratory results as given in ChEMBL document CHEMBL1275351, “Novel spirotetracyclic zwitterionic dual H(1)/5-HT(2A) receptor antagonists for the treatment of sleep disorders” (J Med Chem, 2010).

Experiments:
[1] = Fraction unbound in rat blood; assay type: ADME, tissue-based
[2] = system: Rattus norvegicus; test: Hypnotic activity in Sprague-Dawley rat assessed as rapid eye movement sleep at 3 mg/kg, po administered during active phase; assay type: functional
In short: (§1)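 Male Sprague-Dawley rats (275-300 g) carried implanted telemetric EEG/EMG transmitters and were used 3 weeks after surgery. Oral dosing (2 mL/kg) was given 6 h after lights off (CT18) in a randomized crossover versus vehicle. Recording ran for 5 h in 10 s epochs scored by FFT. n = 8, mean ± SEM; one-way ANOVA with Dunnett's test.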

[3] = system: Rattus norvegicus; test: Hypnotic activity in Sprague-Dawley rat assessed as non-rapid eye movement sleep at 1 mg/kg, po administered during active phase; assay type: functional; in short: as §1
[4] = target: T1, 5-hydroxytryptamine receptor 2C (Homo sapiens, UniProt P28335); test: Antagonist activity at human 5HT2C receptor expressed in human SH-SY5Y cells by FLIPR assay; assay type: functional, cell-based
T1 sequence (P28335 whole entry): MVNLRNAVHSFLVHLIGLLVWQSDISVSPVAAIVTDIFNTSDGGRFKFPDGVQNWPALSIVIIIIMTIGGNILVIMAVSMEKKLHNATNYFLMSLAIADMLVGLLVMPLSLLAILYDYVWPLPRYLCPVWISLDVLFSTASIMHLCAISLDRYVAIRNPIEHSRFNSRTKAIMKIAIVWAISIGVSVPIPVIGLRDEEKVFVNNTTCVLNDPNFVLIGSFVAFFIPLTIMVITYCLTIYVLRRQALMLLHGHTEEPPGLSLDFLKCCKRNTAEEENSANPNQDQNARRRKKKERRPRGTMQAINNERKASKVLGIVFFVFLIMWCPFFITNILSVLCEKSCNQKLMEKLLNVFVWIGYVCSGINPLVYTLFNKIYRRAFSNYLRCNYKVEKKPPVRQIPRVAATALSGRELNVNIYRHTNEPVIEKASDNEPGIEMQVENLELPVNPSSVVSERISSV

[5] = system: Rattus norvegicus; test: Hypnotic activity in Sprague-Dawley rat assessed as rapid eye movement latency period at 10 mg/kg, po administered during active phase; assay type: functional; in short: as §1
[6] = system: Rattus norvegicus; test: Hypnotic activity in Sprague-Dawley rat assessed as rapid eye movement latency period at 3 mg/kg, po administered during active phase; assay type: functional; in short: as §1
[7] = target: Cytochrome P450 2C19 (Homo sapiens, UniProt P33261); test: Inhibition of human CYP2C19 transfected in bactosome expression system by spectrofluorimetry; assay type: ADME
Sequence of Cytochrome P450 2C19 (P33261 whole entry): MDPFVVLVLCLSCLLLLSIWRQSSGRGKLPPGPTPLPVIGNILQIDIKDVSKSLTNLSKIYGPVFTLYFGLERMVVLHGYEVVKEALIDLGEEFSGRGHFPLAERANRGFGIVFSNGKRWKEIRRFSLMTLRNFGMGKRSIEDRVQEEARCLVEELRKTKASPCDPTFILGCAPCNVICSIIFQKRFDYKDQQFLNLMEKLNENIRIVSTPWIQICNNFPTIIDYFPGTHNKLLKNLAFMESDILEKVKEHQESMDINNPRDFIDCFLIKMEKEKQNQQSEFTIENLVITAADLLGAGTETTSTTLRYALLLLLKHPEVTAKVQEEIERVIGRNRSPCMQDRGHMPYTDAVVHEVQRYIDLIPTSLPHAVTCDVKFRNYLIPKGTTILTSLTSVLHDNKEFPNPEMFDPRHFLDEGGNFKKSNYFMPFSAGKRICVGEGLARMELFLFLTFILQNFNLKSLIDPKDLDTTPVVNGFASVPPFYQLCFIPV
In short: (§2)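 Recombinant human CYP Bactosomes (0.1 mg/mL) in 50 mM phosphate buffer, pH 7.4. Compound at 0.1-10 μM was preincubated with fluorogenic substrate for 10 min at 37 °C, and the reaction was started with an NADPH regenerating system. Metabolite fluorescence was followed for 10 min. Substrates: 1A2 ethoxyresorufin 0.5 μM; 2C9 FCA 50 μM; 2C19 BMC 10 μM; 2D6 MMC 10 μM; 3A4 DEF 1 μM or 7-BQ 25 μM. Run in triplicate.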

[8] = system: Rattus norvegicus; test: Hypnotic activity in Sprague-Dawley rat assessed as total sleep time at 1 mg/kg, po administered during active phase; assay type: functional; in short: as §1
[9] = target: 5-hydroxytryptamine receptor 2A (Homo sapiens, UniProt P28223); test: Antagonist activity at human 5HT2A receptor expressed in HEK cells assessed as inhibition of intracellular calcium accumulation by aequorin assay; assay type: functional, cell-based, HEK293
Sequence of 5-hydroxytryptamine receptor 2A (Homo sapiens, UniProt P28223) (P28223 whole entry): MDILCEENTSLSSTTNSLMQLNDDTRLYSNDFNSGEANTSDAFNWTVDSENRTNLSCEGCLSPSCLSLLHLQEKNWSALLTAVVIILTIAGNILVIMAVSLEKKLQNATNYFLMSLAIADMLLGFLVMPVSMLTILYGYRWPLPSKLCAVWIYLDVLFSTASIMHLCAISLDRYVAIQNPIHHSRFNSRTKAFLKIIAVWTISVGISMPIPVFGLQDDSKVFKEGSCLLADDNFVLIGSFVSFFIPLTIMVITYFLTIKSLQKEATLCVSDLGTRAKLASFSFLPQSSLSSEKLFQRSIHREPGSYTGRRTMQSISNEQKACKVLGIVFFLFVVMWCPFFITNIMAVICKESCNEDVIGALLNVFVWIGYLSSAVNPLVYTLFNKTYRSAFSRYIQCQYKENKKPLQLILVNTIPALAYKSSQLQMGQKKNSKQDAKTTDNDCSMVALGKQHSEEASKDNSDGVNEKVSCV

[10] = target: Cytochrome P450 3A4 (Homo sapiens, UniProt P08684); test: Inhibition of human CYP3A4 transfected in bactosome expression system by spectrofluorimetry; assay type: ADME; in short: as §2
Sequence of Cytochrome P450 3A4 (P08684 whole entry): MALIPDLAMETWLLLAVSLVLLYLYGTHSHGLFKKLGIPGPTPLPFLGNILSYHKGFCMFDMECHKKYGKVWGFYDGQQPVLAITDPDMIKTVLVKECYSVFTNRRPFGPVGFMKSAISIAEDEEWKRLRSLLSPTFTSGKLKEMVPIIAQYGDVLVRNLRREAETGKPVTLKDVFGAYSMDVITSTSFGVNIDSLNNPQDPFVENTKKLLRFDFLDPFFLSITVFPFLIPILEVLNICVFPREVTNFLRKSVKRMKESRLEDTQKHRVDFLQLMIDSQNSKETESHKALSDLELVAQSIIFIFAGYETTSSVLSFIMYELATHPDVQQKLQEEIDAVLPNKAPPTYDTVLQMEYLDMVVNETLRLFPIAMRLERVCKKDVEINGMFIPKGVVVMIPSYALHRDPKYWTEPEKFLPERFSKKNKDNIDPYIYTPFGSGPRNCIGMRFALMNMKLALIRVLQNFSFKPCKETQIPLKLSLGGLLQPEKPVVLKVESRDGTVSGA

[11] = system: Rattus norvegicus; test: Hypnotic activity in Sprague-Dawley rat assessed as total sleep time at 3 mg/kg, po administered during active phase; assay type: functional; in short: as §1
[12] = system: Rattus norvegicus; test: Hypnotic activity in Sprague-Dawley rat assessed as non-rapid eye movement sleep at 3 mg/kg, po administered during active phase; assay type: functional; in short: as §1
[13] = Fraction unbound in rat brain; assay type: ADME, tissue-based
[14] = system: Rattus norvegicus; test: Hypnotic activity in Sprague-Dawley rat assessed as non-rapid eye movement sleep at 10 mg/kg, po administered during active phase; assay type: functional; in short: as §1
[15] = system: Rattus norvegicus; test: Hypnotic activity in Sprague-Dawley rat assessed as total sleep time at 10 mg/kg, po administered during active phase; assay type: functional; in short: as §1
[16] = target: 5-hydroxytryptamine receptor 2B (Homo sapiens, UniProt P41595); test: Antagonist activity at human 5HT2B receptor expressed in human SH-SY5Y cells by FLIPR assay
Sequence of 5-hydroxytryptamine receptor 2B (P41595 whole entry): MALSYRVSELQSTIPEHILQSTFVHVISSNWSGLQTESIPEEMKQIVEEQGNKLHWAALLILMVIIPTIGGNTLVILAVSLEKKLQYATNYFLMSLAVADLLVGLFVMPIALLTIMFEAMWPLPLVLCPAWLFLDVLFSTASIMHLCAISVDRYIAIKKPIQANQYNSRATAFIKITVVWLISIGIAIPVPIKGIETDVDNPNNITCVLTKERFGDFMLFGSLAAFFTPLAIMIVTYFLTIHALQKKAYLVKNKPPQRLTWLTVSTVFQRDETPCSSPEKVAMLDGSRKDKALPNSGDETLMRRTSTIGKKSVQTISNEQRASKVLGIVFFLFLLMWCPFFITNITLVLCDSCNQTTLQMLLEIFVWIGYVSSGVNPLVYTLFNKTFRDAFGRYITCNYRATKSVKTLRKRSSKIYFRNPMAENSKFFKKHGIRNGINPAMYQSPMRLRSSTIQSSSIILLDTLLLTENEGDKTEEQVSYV

[17] = system: Rattus norvegicus; test: Hypnotic activity in Sprague-Dawley rat assessed as rapid eye movement sleep at 1 mg/kg, po administered during active phase; assay type: functional; in short: as §1
[18] = system: Rattus norvegicus; test: Hypnotic activity in Sprague-Dawley rat assessed as rapid eye movement sleep at 10 mg/kg, po administered during active phase; assay type: functional; in short: as §1
[19] = target: T2, Cytochrome P450 1A2 (Homo sapiens, UniProt P05177); test: Inhibition of human CYP1A2 transfected in bactosome expression system by spectrofluorimetry; assay type: ADME; in short: as §2
T2 sequence (P05177 whole entry): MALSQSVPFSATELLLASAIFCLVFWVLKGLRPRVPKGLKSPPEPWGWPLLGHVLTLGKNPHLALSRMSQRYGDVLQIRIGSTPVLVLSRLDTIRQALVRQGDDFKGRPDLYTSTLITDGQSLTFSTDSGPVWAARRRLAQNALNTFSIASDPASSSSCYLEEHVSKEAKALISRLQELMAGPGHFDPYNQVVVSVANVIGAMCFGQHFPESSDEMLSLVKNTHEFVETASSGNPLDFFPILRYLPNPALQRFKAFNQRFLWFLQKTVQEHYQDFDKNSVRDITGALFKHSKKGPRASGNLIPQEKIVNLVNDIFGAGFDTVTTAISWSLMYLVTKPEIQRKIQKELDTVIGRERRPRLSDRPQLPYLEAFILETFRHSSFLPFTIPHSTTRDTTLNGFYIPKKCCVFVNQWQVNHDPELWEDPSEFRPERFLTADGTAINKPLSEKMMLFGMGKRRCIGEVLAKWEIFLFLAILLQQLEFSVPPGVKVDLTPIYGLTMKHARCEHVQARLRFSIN

[20] = target: 5-hydroxytryptamine receptor 2A (Rattus norvegicus, UniProt P14842); test: Displacement of [3H]ketanserin from 5HT2A receptor in Sprague-Dawley rat cortical membrane by liquid scintillation counting
Sequence of 5-hydroxytryptamine receptor 2A (Rattus norvegicus, UniProt P14842) (P14842 whole entry): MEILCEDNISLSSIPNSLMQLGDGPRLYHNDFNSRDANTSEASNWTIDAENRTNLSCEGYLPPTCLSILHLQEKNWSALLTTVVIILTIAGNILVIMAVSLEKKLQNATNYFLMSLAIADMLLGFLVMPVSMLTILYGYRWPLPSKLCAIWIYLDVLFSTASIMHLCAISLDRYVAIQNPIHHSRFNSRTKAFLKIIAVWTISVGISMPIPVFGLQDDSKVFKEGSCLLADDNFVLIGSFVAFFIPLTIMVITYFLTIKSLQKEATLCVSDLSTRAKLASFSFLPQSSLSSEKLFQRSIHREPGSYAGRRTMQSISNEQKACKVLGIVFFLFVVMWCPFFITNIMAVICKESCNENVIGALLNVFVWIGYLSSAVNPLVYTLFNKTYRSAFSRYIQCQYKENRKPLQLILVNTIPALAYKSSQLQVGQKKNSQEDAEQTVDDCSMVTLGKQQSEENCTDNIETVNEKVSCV
In short: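 Cerebral cortex membranes from male Sprague-Dawley rats (200-250 g), 50 μg/well. Incubated with 1 nM [3H]ketanserin in 50 mM Tris-HCl, 10 mM MgCl2, pH 7.4, for 1 h at 37 °C with shaking. Filtered on PEI-soaked GF/B and counted by scintillation. Nonspecific binding with 10 μM mianserin. Ki by Cheng-Prusoff; mean of two experiments in duplicate.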

[21] = target: Cytochrome P450 2D6 (Homo sapiens, UniProt P10635); test: Inhibition of human CYP2D6 transfected in bactosome expression system by spectrofluorimetry; assay type: ADME; in short: as §2
Sequence of Cytochrome P450 2D6 (P10635 whole entry): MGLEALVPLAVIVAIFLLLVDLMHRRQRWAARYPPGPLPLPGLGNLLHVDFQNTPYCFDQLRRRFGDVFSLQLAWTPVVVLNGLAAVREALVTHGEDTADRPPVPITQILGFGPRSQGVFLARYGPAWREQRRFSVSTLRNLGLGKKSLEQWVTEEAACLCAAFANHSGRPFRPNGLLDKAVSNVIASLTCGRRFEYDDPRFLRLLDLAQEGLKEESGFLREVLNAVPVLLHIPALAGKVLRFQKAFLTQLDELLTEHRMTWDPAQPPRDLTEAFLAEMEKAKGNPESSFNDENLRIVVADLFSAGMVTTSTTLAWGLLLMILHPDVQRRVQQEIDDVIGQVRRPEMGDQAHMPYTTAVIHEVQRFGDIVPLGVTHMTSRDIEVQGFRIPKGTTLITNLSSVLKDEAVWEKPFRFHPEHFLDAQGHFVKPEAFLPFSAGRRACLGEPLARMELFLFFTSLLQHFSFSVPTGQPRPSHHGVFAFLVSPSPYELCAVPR

[22] = target: Histamine H1 receptor (Homo sapiens, UniProt P35367); test: Antagonist activity against human histamine H1 receptor expressed in CHO cells by FLIPR assay; assay type: functional, cell-based
Sequence of Histamine H1 receptor (P35367 whole entry): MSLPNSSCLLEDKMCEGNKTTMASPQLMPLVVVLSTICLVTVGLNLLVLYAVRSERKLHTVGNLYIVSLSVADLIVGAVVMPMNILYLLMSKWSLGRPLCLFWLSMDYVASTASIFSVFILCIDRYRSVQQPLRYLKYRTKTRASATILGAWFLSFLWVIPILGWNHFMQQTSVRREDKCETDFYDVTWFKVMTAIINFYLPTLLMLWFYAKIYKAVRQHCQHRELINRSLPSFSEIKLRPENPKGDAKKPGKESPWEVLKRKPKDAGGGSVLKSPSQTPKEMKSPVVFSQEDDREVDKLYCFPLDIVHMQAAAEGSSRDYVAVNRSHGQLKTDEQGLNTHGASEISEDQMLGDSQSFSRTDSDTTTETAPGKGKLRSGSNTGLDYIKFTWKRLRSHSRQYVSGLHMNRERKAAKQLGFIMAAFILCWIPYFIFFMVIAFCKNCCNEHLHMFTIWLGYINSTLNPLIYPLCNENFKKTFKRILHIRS

[23] = system: Rattus norvegicus; test: Hypnotic activity in Sprague-Dawley rat assessed as non-rapid eye movement latency period at 10 mg/kg, po administered during active phase; assay type: functional; in short: as §1

SMILES	fraction unbound [1]	Time [2] [min]	Time [3] [min]	Ki [4] [nM]	Time [5] [min]	Time [6] [min]	IC50 [7] [nM]	Time [8] [min]	Ki [9] [nM]	IC50 [10] [nM]	Time [11] [min]	Time [12] [min]	fraction unbound [13]	Time [14] [min]	Time [15] [min]	Ki [16] [nM]	Time [17] [min]	Time [18] [min]	IC50 [19] [nM]	Ki [20] [nM]	further results
O=C(O)C1CN(C2CC[C@]3(Cc4ccccc4Cc4ccccc43)C2)C1 (some centres undefined)	0.12	16.1	87.4	6.31	64.5	81.6	> 10000	98.1	15.8	> 10000	134.7	118.6	0.032	130.5	145.2	79.4	10.7	14.6	> 10000	33.1	IC50 [21]: > 10000 nM; Ki [22]: 6.31 nM; Time [23]: 33.5 min
O=C(O)C1CCN(C2CC[C@]3(Cc4ccccc4Cc4ccccc43)C2)CC1 (some centres undefined)	0.182	11	84.7	63.1	83.8	77.9	> 10000	94.4	79.4	> 10000	105.2	94.2	0.031	104	105.2	158	9.7	12.6	> 10000	33.9	IC50 [21]: > 10000 nM; Ki [22]: 50.1 nM; Time [23]: 34.6 min
O=C(O)C1CN(C2CCC3(Cc4ccccc4Oc4ccccc43)C2)C1 (centres undefined)	0.171	15.1	107.3	31.6	63.4	77.7	> 10000	120.7	31.6	> 10000	138.3	123.2	0.04	139.5	155.7	794	13.3	16.2	> 10000	33.9	IC50 [21]: > 10000 nM; Ki [22]: 50.1 nM; Time [23]: 31.5 min
